From ChEMBL document CHEMBL1121964, “Potential neuroleptic agents. 2,6-Dialkoxybenzamide derivatives with potent dopamine receptor blocking activities” (J Med Chem, 1982)

Tests used:
[1] = The acute toxicity was assessed after (ip) administration in male Sprague-Dawley rats; assay type: organism-based; conditions: rat, in vivo
Rattus norvegicus [2] = test: The dosage at which 50% of the animals were cataleptic was measured after (ip) administration in male Sprague-Dawley rats; assay type: functional
In short: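 Eight rats per dose level were tested. Both forelimbs were placed on a 7-cm-high horizontal bar, and failure to step off within 60 s counted as cataleptic. Testing was done 1, 2, 4, 8 and 24 h post-dose. ED50 with 95% confidence interval came from probit analysis of each compound's peak cataleptic effect.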

Rattus norvegicus [3] = test: In vivo blocking of apomorphine induced hyperactivity following 1 mg/kg i.p. in rats after 60 min.; assay type: functional; conditions: ip, 1 h, route intraperitoneal
In short: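 Male Sprague-Dawley rats (250-300 g) were dosed ip with test compound in saline or water 60 min before apomorphine 1 mg/kg sc into the neck. Behavior was scored at 5, 20, 40 and 60 min. It was calculated by Theil's method with Sen's tie correction, with a 90% confidence interval.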

Rattus norvegicus [4] = test: In vivo blocking of apomorphine induced stereotypies following 1 mg/kg i.p. in rats after 60 min.; assay type: functional; conditions: ip, 1 h, route intraperitoneal
In short: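 Male Sprague-Dawley rats (250-300 g) received test compound ip in saline or water 60 min before sc apomorphine 1 mg/kg given into the neck. Stereotypy strength was scored at 5, 20, 40 and 60 min. It was derived by Theil's method with Sen's correction for ties, with a 90% confidence interval.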

SMILES: CCN1CCC[C@H]1CNC(=O)c1c(OC)ccc(Br)c1OC.Cl
- LD50 [1]: 794 µmol/kg
- ED50 (Rattus norvegicus [2]): 24.5 µmol/kg

SMILES: CCN1CCC[C@H]1CNC(=O)c1c(OC)ccc(Cl)c1OC.Cl
- ED50 (Rattus norvegicus [3]): 5.6 µmol/kg
- LD50 [1]: ~826 µmol/kg
- ED50 (Rattus norvegicus [4]): 11.7 µmol/kg

SMILES: CCOc1ccc(Br)c(OCC)c1C(=O)NC[C@@H]1CCCN1CC.Cl
- ED50 (Rattus norvegicus [3]): 0.47 µmol/kg
- LD50 [1]: 206 µmol/kg
- ED50 (Rattus norvegicus [2]): 8.9 µmol/kg
- ED50 (Rattus norvegicus [4]): 1.9 µmol/kg

SMILES: CCN1CCC[C@@H]1CNC(=O)c1c(OC)ccc(Br)c1OC
- ED50 (Rattus norvegicus [3]): 120 µmol/kg
- ED50 (Rattus norvegicus [4]): > 196 µmol/kg

SMILES: CCN1CCC[C@@H]1CNC(=O)c1c(OC)c(Br)cc(Br)c1OC
- ED50 (Rattus norvegicus [3]): 13.1 µmol/kg
- LD50 [1]: 159 µmol/kg
- ED50 (Rattus norvegicus [4]): > 82 µmol/kg

SMILES: CCN1CCCC1CNC(=O)c1c(OC)c(Cl)cc(Br)c1OC (stereo not drawn)
- ED50 (Rattus norvegicus [3]): 3.9 µmol/kg
- LD50 [1]: 206 µmol/kg
- ED50 (Rattus norvegicus [2]): 5 µmol/kg
- ED50 (Rattus norvegicus [4]): 7.3 µmol/kg

SMILES: CCN1CCCC1CNC(=O)c1c(OC)c(Cl)cc(Cl)c1OC (stereo not drawn)
- ED50 (Rattus norvegicus [3]): 3.1 µmol/kg
- LD50 [1]: 224 µmol/kg
- ED50 (Rattus norvegicus [2]): 16.8 µmol/kg
- ED50 (Rattus norvegicus [4]): 5.4 µmol/kg

SMILES: CCN1CCC[C@H]1CNC(=O)c1c(OC)c(Br)cc(Br)c1OC
- ED50 (Rattus norvegicus [3]): 0.44 µmol/kg
- ED50 (Rattus norvegicus [2]): 5.3 µmol/kg
- ED50 (Rattus norvegicus [4]): 2.1 µmol/kg

SMILES: CCN1CCCC1CNC(=O)c1c(Cl)cccc1Cl (stereo not drawn)
- ED50 (Rattus norvegicus [3]): > 80 µmol/kg
- ED50 (Rattus norvegicus [4]): > 80 µmol/kg

SMILES: CCN1CCCC1CNC(=O)c1c(OC)ccc(Cl)c1OC (stereo not drawn)
- ED50 (Rattus norvegicus [3]): 30.8 µmol/kg
- ED50 (Rattus norvegicus [4]): 42.7 µmol/kg

SMILES: CCN1CCCC1CNC(=O)c1c(OC)c(Br)cc(Br)c1OC.Cl (stereo not drawn)
- ED50 (Rattus norvegicus [3]): 1.15 µmol/kg
- LD50 [1]: 177 µmol/kg
- ED50 (Rattus norvegicus [2]): 8.2 µmol/kg
- ED50 (Rattus norvegicus [4]): 4.6 µmol/kg

SMILES: CCOc1cccc(OCC)c1C(=O)NCC1CCCN1CC (stereo not drawn)
- ED50 (Rattus norvegicus [3]): 23.4 µmol/kg
- ED50 (Rattus norvegicus [4]): > 40 µmol/kg

SMILES: CCOc1ccc(Cl)c(OCC)c1C(=O)NCC1CCCN1CC (stereo not drawn)
- ED50 (Rattus norvegicus [3]): 2.8 µmol/kg
- ED50 (Rattus norvegicus [2]): 31 µmol/kg
- ED50 (Rattus norvegicus [4]): 7.2 µmol/kg

SMILES: CCN1CCCC1CNC(=O)c1c(OC)ccc(Br)c1OC.Cl (stereo not drawn)
- ED50 (Rattus norvegicus [3]): 12.8 µmol/kg
- LD50 [1]: 817 µmol/kg
- ED50 (Rattus norvegicus [2]): 47 µmol/kg
- ED50 (Rattus norvegicus [4]): 21.3 µmol/kg

SMILES: CCN1CCCC1CNC(=O)c1c(OC(C)C)cccc1OC(C)C.Cl (stereo not drawn)
- ED50 (Rattus norvegicus [3]): > 80 µmol/kg
- LD50 [1]: ~160 µmol/kg
- ED50 (Rattus norvegicus [4]): > 80 µmol/kg

SMILES: COc1ccc(Br)c(OC)c1C(=O)NCC1CCCN1 (stereo not drawn)
- ED50 (Rattus norvegicus [3]): 47 µmol/kg
- ED50 (Rattus norvegicus [4]): 100 µmol/kg

SMILES: CCN(CC1CCCN1CC)C(=O)c1c(OC)c(Br)cc(Br)c1OC (stereo not drawn)
- ED50 (Rattus norvegicus [3]): > 80 µmol/kg
- ED50 (Rattus norvegicus [4]): > 80 µmol/kg

SMILES: CCOc1ccc(Br)c(OCC)c1C(=O)NCC1CCCN1CC (stereo not drawn)
- ED50 (Rattus norvegicus [3]): 1.1 µmol/kg
- ED50 (Rattus norvegicus [2]): 15.7 µmol/kg
- ED50 (Rattus norvegicus [4]): 4.7 µmol/kg

SMILES: O=C(CCCN1CCC(O)(c2ccc(Cl)cc2)CC1)c1ccc(F)cc1 [HALOPERIDOL]
- ED50 (Rattus norvegicus [3]): 0.29 µmol/kg
- ED50 (Rattus norvegicus [2]): 0.67 µmol/kg
- ED50 (Rattus norvegicus [4]): 0.27 µmol/kg

SMILES: CCN1CCCC1CNC(=O)c1cc(S(N)(=O)=O)ccc1OC (stereo not drawn) [SULPIRIDE]
- ED50 (Rattus norvegicus [3]): 65.6 µmol/kg
- ED50 (Rattus norvegicus [2]): 161 µmol/kg
- ED50 (Rattus norvegicus [4]): 212 µmol/kg
